Measured values taken from paper PMC4467585 (Journal of Thoracic Oncology, 2015).
Like-named read-outs stand apart in the source and are kept apart here.

Key:
[1] = cited from earlier work
[2] = Phase I study: DLTs, MTD and adverse events; format: in vivo, human; conditions: for Dose-limiting toxicity: one patient
Procedure, shortened: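 Adult Japanese patients with ALK-rearranged advanced tumors, progressed on standard therapy. Oral test compound: single dose in a 3-day PK run-in, then once daily in continuous 21-day cycles, 300–750 mg. Cohorts of 3–6 escalated by Bayesian logistic regression model with overdose control (<25% posterior DLT probability in ≥33–≤100% interval). DLTs assessed over cycle 1 including run-in; AEs graded CTCAE v4.03; data cutoff July 4, 2014.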

[3] = Phase I study: single- and multiple-dose plasma pharmacokinetics; format: in vivo, human
ALK-rearranged NSCLC [4] = format: in vivo, human; conditions: for Duration of response to ceritinib: previously treated with alectinib
Procedure, shortened: (§1)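 Investigators assessed response by RECIST v1.1 using CT or MRI at baseline, then day 1 of every odd cycle (−3 to +14 days), excluding cycle 1 day 1. NSCLC patients also had brain MRI or head CT. Oral test compound was given once daily in 21-day cycles. Expansion patients were pooled with escalation patients at the same dose. ORR was reported with exact Clopper–Pearson 95% CI; data cutoff July 4, 2014.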

ALK-rearranged tumors = test: Phase I study: tumor response, all patients incl. IMT; format: in vivo, human; conditions: 11 of 20, 300 to 750 mg
Procedure, shortened: as §1

ALK [5] = conditions: enzyme-based assays; cited from earlier work
IGF-1R = conditions: enzyme panel; cited from earlier work
InsR = conditions: enzyme panel; cited from earlier work
STK22D = conditions: enzyme panel; cited from earlier work
ALK [6] = conditions: cellular level; cited from earlier work
ALK [7] = conditions: more potent; cited from earlier work
c-MET = conditions: unlike crizotinib; cited from earlier work
[8] = tested on: EML4-ALK xenograft models of NSCLC; conditions: including those exhibiting crizotinib resistance; cited from earlier work
ALK-rearranged NSCLC [9] = conditions: ASCEND-1, cited from earlier work; for PFS: 750 mg once daily
[10] = ASCEND-1, cited from earlier work
[11] = ASCEND-1; cited from earlier work
[12] = tested on: alectinib-resistant tumor; conditions: patient who had progressed on alectinib; cited from earlier work
[13] = PK run-in, ln(parameter) = exponent × ln(dose) + constant, 300 to 750 mg

C[C@@H](Oc1cc(-c2cnn(C3CCNCC3)c2)cnc1N)c1c(Cl)ccc(F)c1Cl [Crizotinib]
Gastrointestinal AEs (including nausea, diarrhea, and vomiting) [1]: 39–56%

Cc1cc(Nc2ncc(Cl)c(Nc3ccccc3S(=O)(=O)C(C)C)n2)c(OC(C)C)cc1C1CCNCC1 [Ceritinib, 5-chloro-N2-(2-isopropoxy-5-methyl-4-(piperidin-4-yl)phenyl)-N4-(2-(isopropylsulfonyl)phenyl)pyrimidine-2,4-diamine]
Dose-limiting toxicity ([2]; 600 mg once daily): grade 3 lipase increase
Dose-limiting toxicity ([2]; 750 mg once daily): grade 3 drug-induced liver injury
Posterior probability of DLT rate being in the excessive toxicity interval (≥33% to ≤100%) ([2]; 750-mg once-daily dose, BLRM): 7.3%
Maximum-tolerated dose (MTD) ([2]; Japanese patients with ALK-rearranged tumors, oral): 750 mg once daily
Adverse event: diarrhea ([2]; all patients, 300 to 750 mg): 75%
Adverse event: nausea ([2]; all patients, 300 to 750 mg): 95%
Adverse event: vomiting ([2]; all patients, 300 to 750 mg): 75%
Patients with at least one dose interruption due to AEs ([2]; all patients, 11 patients): 55%
Patients with at least one dose reduction due to AEs ([2]; all patients, nine patients): 45%
Patients reporting grade 3/4 AEs ([2]; all patients, sixteen patients): 80%
Patients reporting grade 3/4 AEs suspected to be drug related ([2]; all patients, ten patients): 50%
Grade 3/4 increased ALT suspected to be drug related ([2]; all patients, two patients): 10%
Patients in whom AEs led to discontinuation ([2]; all patients, two patients): 10%
Exponent of power model, AUC0–24 versus dose [3, 13]: 1.04
Exponent of power model, Cmax versus dose [3, 13]: 0.909
half-life ([3]; human, plasma, oral): 22 to 33 h
Tmax ([3]; human, plasma, oral, Median Tmax, across the tested doses and profile days): 2 to 7 h
Exposure numerically higher compared with Asian patients in ASCEND-1 ([3]; n = 3): < 30%
Partial response, patients (ALK-rearranged NSCLC [4]; ALKi-naive NSCLC patients): two of four
Partial response, patients (ALK-rearranged NSCLC [4]; alectinib-pretreated NSCLC patients): two of four
Partial response, patients (ALK-rearranged NSCLC [4]; crizotinib-pretreated NSCLC patients): five of nine
PR among patients previously treated with ALK inhibitors (ALK-rearranged NSCLC [4]; eight of 15 NSCLC patients): 53%
Patients with a reduction in the size of target lesions (ALK-rearranged NSCLC [4]; of the 16 evaluable NSCLC patients): 15 patients
Disease control rate (ALK-rearranged NSCLC [4]; patients with NSCLC across all dose groups, 13 of 19): 68%
Overall response rate (ALK-rearranged tumors): 55%
IC50 (IGF-1R): 8 nM
IC50 (InsR): 7 nM
IC50 (STK22D): 23 nM
Potency compared with crizotinib in inhibiting ALK (ALK [7]): 20 fold
Inhibition of the kinase activity of c-MET (c-MET): did not inhibit
Antitumor activity in xenograft models [8]: marked antitumor activity
PFS (ALK-rearranged NSCLC [9]; ALK inhibitor naive (n = 83)): 18.4 months
PFS (ALK-rearranged NSCLC [9]; previously treated with crizotinib (n = 163)): 6.9 months
ORR (ALK-rearranged NSCLC [9]; ALK inhibitor naive): 72.3%
ORR (ALK-rearranged NSCLC [9]; all patients (n = 246)): 61.8%
ORR (ALK-rearranged NSCLC [9]; previously treated with crizotinib): 56.4%
Incidence of drug-related grade 3/4 AEs [10]: 49%
Maximum-tolerated dose (MTD) ([10]; oral): 750 mg once daily
Increase in exposure in Asian patients compared with non-Asian patients [11]: < 30%
